From ChEMBL document CHEMBL4627400, “Discovery of Dihydropyrrolo[1,2-a]pyrazin-3(4H)-one-Based Second-Generation GluN2C- and GluN2D-Selective Positive Allosteric Modulators (PAMs) of the N-Methyl-d-Aspartate (NMDA) Receptor” (J Med Chem, 2020)
≈ marks a conversion by molar mass, not a printed value.

Tests used:
[1] = Aqueous solubility of the compound at pH 7.4 after 30 mins by nephelometric analysis; type: physicochemical; details: buffer
[2] = molecular target: T1, Glutamate NMDA receptor; Grin1/Grin2c (Rattus norvegicus) (UniProt P35439+Q00961); assay: Positive allosteric modulation of recombinant rat GluN1a/GluN2C receptor expressed in Xenopus laevis oocytes assessed as increase in glycine/L-glutamate-induced channel current at 30 uM by two-electrode voltage clamp method relative to control; type: cell-based
Method in brief: (§1)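 Oocytes expressing rat GluN1/GluN2C or GluN2D, held at −40 mV in HEPES-buffered Ba2+ solution, pH 7.4, 23 °C. Current given as percent of agonist-alone response. Doubling concentration is the concentration giving 2-fold response; reported as […] log. 6–19 oocytes from 2–3 frogs.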

[3] = molecular target: T2, Ionotropic glutamate receptor NMDA 1/2D (Rattus norvegicus) (UniProt P35439+Q62645); assay: Positive allosteric modulation of recombinant rat GluN1a/GluN2D receptor expressed in Xenopus laevis oocytes assessed as increase in glycine/L-glutamate-induced channel current at 30 uM by two-electrode voltage clamp method relative to control; type: cell-based
Method in brief: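 Oocytes expressing rat GluN1/GluN2C or GluN2D, held at −40 mV in HEPES-buffered Ba2+ solution, pH 7.4, 23 °C. […] Current given as percent of agonist-alone response. […] Doubling concentration is the concentration giving 2-fold response; reported as […] log. 6–19 oocytes from 2–3 frogs.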

[4] = molecular target: T3, Glutamate NMDA receptor; Grin1/Grin2a (Rattus norvegicus, UniProt P35439+Q00959); assay: Positive allosteric modulation of recombinant rat GluN1a/GluN2A receptor expressed in Xenopus laevis oocytes assessed as change in 30 uM glycine/3 uM L-glutamate-induced channel current at 30 uM by two-electrode voltage clamp method (reference value: 40 +/- 4%); type: cell-based
[5] = molecular target: T4, Glutamate NMDA receptor; Grin1/Grin2b (Rattus norvegicus, UniProt P35439+Q00960); assay: Positive allosteric modulation of recombinant rat GluN1a/GluN2B receptor expressed in Xenopus laevis oocytes assessed as change in 30 uM glycine/3 uM L-glutamate-induced channel current at 30 uM by two-electrode voltage clamp method (reference value: 84 +/- 1%); type: cell-based; details: read-out: %max
[6] = molecular target: T1, Glutamate NMDA receptor; Grin1/Grin2c (Rattus norvegicus); assay: Positive allosteric modulation of recombinant rat GluN1a/GluN2C receptor expressed in Xenopus laevis oocytes assessed as change in 30 uM glycine/0.5 uM L-glutamate-induced channel current at 30 uM by two-electrode voltage clamp method (reference value: 54 +/- 1%); type: cell-based
Method in brief: (§2)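 Oocytes expressing rat GluN1/GluN2C or GluN1/GluN2D, TEVC at −40 mV, pH 7.4, 23 °C. […] 30 μM glycine in all solutions per footnote. Vehicle versus drug compared by paired t-test; mean ± SEM.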

[7] = molecular target: T2, Ionotropic glutamate receptor NMDA 1/2D (Rattus norvegicus); assay: Positive allosteric modulation of recombinant rat GluN1a/GluN2D receptor expressed in Xenopus laevis oocytes assessed as change in 30 uM glycine/0.5 uM L-glutamate-induced channel current at 30 uM by two-electrode voltage clamp method (reference value: 54 +/- 1%); type: cell-based; method in brief: as §2
[8] = molecular target: T3, Glutamate NMDA receptor; Grin1/Grin2a; assay: Positive allosteric modulation of recombinant rat GluN1a/GluN2A receptor expressed in Xenopus laevis oocytes assessed as increase in glycine/L-glutamate-induced channel current at 10 to 30 uM by two-electrode voltage clamp method relative to control; type: cell-based
Method in brief: (§3)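 TEVC at −40 mV, 23 °C, in 90 NaCl/1 KCl/0.5 BaCl/0.005 EDTA/10 HEPES (mM), pH 7.4. Oocytes expressed rat GluN1/GluN2A or GluN1/GluN2B. […] Some GluN2A oocytes were BAPTA-loaded. 4–17 oocytes from 1–3 frogs.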

[9] = molecular target: T4, Glutamate NMDA receptor; Grin1/Grin2b; assay: Positive allosteric modulation of recombinant rat GluN1a/GluN2B receptor expressed in Xenopus laevis oocytes assessed as increase in glycine/L-glutamate-induced channel current at 10 to 30 uM by two-electrode voltage clamp method relative to control; type: cell-based; method in brief: as §3
[10] = molecular target: T1, Glutamate NMDA receptor; Grin1/Grin2c (Rattus norvegicus); assay: Positive allosteric modulation of recombinant rat GluN1a/GluN2C receptor expressed in Xenopus laevis oocytes assessed as increase in glycine/L-glutamate-induced channel current by measuring log of doubling concentration by two-electrode voltage clamp method; type: cell-based; method in brief: as §1
[11] = molecular target: Glutamate NMDA receptor; Grin1/Grin2c (Rattus norvegicus, UniProt P35439+Q00961)
[12] = molecular target: Ionotropic glutamate receptor NMDA 1/2D (Rattus norvegicus, UniProt P35439+Q62645)
[13] = Fraction unbound in rat plasma at 1 uM measured after 60 mins by equilibrium dialysis based LC/MS/MS analysis; type: ADME, cell-free
[14] = Cmax in C57Bl/6 mouse at 20 mg/kg, ip by LC/MS/MS analysis; type: ADME, organism-based; parameters: dose 20 mg/kg, route intraperitoneal; details: in vivo
[15] = Half life in C57Bl/6 mouse at 20 mg/kg, ip by LC/MS/MS analysis; type: ADME, organism-based; details: in vivo
[16] = Ratio of drug level in brain to plasma in C57Bl/6 mouse at 20 mg/kg, ip by LC/MS/MS analysis; type: ADME, organism-based; details: read-out: BPR
[17] = Protein binding in rat plasma at 1 uM measured after 60 mins by equilibrium dialysis based LC/MS/MS analysis; type: ADME, cell-free; details: read-out: PPB (converted)
[18] = Cmax in C57Bl/6 mouse at 10 mg/kg, ip by LC/MS/MS analysis; type: ADME, organism-based; parameters: dose 10 mg/kg, route intraperitoneal; details: in vivo
Method in brief: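 Male fed C57BL/6 mice, 6–8 weeks, given 10 mg/kg i.p. (1 mg/mL, 10 mL/kg) in 50% PEG400/water. […] Samples protein-precipitated with acetonitrile, brain homogenised 1:4 in water, quantified by LC-MS/MS with verapamil internal standard.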

[19] = Half life in C57Bl/6 mouse at 10 mg/kg, ip by LC/MS/MS analysis; type: ADME, organism-based; details: in vivo
Method in brief: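 Male, fed C57BL/6 mice (6–8 weeks) got a single i.p. dose of 10 mg/kg (1 mg/mL) in 50% PEG400/water. […] Brain was homogenized 1:4 in water. Samples were acetonitrile-precipitated and measured by LC-MS/MS against a verapamil internal standard. Brain:plasma was reported from AUClast.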

[20] = Drug level in C57Bl/6 mouse brain at 10 mg/kg, ip measured at 0.25 hrs by LC/MS/MS analysis; type: ADME, organism-based; details: read-out: Drug uptake
Method in brief: (§4)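 Fed male mice, 6–8 weeks old, n = 15, 3 per time point. Dosed ip at 10 mg/kg (1 mg/mL) in 50% PEG400/water. […] Brain homogenized 1:4 in water. Samples acetonitrile-precipitated and quantified by LC-MS/MS with verapamil as internal standard.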

[21] = Drug level in C57Bl/6 mouse plasma at 10 mg/kg, ip measured at 0.25 hrs by LC/MS/MS analysis; type: ADME, organism-based; method in brief: as §4
[22] = molecular target: T3, Glutamate NMDA receptor; Grin1/Grin2a; assay: Positive allosteric modulation of recombinant rat GluN1a/GluN2A receptor expressed in Xenopus laevis oocytes assessed as change in 30 to 100 uM glycine/3 uM L-glutamate-induced channel current at 30 uM by two-electrode voltage clamp method (reference value: 46 +/- 5%); type: cell-based
[23] = molecular target: T4, Glutamate NMDA receptor; Grin1/Grin2b; assay: Positive allosteric modulation of recombinant rat GluN1a/GluN2B receptor expressed in Xenopus laevis oocytes assessed as change in 30 to 100 uM glycine/3 uM L-glutamate-induced channel current at 30 uM by two-electrode voltage clamp method (reference value: 79 +/- 1%); type: cell-based; details: read-out: %max
[24] = molecular target: T1, Glutamate NMDA receptor; Grin1/Grin2c (Rattus norvegicus); assay: Positive allosteric modulation of recombinant rat GluN1a/GluN2C receptor expressed in Xenopus laevis oocytes assessed as change in […]/0.3 uM L-glutamate-induced channel current at 30 uM by two-electrode voltage clamp method (reference value: 19 +/- 3%); type: cell-based; method in brief: as §2
[25] = molecular target: T2, Ionotropic glutamate receptor NMDA 1/2D (Rattus norvegicus); assay: Positive allosteric modulation of recombinant rat GluN1a/GluN2D receptor expressed in Xenopus laevis oocytes assessed as change in […]/0.3 uM L-glutamate-induced channel current at 30 uM by two-electrode voltage clamp method (reference value: 29 +/- 2%); type: cell-based; method in brief: as §2
[26] = molecular target: T2, Ionotropic glutamate receptor NMDA 1/2D (Rattus norvegicus); assay: Positive allosteric modulation of recombinant rat GluN1a/GluN2D receptor expressed in Xenopus laevis oocytes assessed as increase in 10 uM glycine/L-glutamate-induced channel current at 30 uM in presence of NMDAR antagonist DL-APV by two-electrode voltage clamp method relative to control; type: cell-based
Method in brief: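 GluN1/GluN2D oocytes, TEVC at −40 mV. 30 μM compound applied with 10 μM glycine plus 50 μM DL-APV (glutamate-site antagonist).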

[27] = molecular target: T2, Ionotropic glutamate receptor NMDA 1/2D (Rattus norvegicus); assay: Positive allosteric modulation of recombinant rat GluN1a/GluN2D receptor expressed in Xenopus laevis oocytes assessed as increase in glycine/10 uM L-glutamate-induced channel current at 30 uM in presence of NMDAR antagonist 7-CKA by two-electrode voltage clamp method relative to control; type: cell-based

T4 sequence (Q00960 whole entry, other chains not shown): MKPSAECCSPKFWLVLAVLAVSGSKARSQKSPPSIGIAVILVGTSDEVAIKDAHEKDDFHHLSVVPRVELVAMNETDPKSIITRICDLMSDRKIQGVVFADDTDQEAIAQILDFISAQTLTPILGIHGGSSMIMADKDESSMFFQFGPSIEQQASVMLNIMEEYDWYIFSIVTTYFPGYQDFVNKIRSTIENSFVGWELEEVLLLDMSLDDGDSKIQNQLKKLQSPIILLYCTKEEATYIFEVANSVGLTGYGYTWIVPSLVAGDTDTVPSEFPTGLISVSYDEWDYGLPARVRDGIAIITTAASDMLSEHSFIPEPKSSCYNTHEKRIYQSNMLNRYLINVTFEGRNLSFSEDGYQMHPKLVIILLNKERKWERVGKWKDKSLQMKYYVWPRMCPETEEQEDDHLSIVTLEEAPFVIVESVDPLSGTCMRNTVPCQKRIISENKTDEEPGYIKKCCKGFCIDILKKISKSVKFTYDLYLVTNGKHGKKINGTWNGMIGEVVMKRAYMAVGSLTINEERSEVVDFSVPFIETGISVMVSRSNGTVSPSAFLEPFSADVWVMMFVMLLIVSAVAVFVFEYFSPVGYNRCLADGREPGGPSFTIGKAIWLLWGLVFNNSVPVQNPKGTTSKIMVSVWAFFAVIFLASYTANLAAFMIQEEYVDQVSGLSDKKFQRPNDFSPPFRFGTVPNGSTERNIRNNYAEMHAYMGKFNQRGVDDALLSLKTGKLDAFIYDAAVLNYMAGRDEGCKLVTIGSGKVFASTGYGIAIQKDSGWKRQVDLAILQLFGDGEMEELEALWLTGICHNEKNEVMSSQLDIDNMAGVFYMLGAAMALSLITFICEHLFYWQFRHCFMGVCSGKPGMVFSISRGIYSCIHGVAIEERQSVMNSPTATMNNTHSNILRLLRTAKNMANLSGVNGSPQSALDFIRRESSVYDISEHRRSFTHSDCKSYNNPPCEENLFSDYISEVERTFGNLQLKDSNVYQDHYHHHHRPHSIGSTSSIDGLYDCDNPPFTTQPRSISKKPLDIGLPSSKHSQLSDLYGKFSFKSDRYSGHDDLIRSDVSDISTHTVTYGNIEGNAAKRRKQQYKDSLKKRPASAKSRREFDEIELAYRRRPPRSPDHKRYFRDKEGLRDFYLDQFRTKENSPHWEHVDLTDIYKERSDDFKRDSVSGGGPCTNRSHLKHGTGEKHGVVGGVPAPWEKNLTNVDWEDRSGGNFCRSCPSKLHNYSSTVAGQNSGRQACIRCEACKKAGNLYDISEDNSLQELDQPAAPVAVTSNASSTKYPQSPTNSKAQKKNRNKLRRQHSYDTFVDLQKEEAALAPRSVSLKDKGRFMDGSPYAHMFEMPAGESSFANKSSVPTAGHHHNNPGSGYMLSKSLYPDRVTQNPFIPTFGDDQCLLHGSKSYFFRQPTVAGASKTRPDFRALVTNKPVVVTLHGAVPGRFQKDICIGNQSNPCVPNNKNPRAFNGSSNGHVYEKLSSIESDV
T3 sequence (Q00959 whole entry, other chains not shown): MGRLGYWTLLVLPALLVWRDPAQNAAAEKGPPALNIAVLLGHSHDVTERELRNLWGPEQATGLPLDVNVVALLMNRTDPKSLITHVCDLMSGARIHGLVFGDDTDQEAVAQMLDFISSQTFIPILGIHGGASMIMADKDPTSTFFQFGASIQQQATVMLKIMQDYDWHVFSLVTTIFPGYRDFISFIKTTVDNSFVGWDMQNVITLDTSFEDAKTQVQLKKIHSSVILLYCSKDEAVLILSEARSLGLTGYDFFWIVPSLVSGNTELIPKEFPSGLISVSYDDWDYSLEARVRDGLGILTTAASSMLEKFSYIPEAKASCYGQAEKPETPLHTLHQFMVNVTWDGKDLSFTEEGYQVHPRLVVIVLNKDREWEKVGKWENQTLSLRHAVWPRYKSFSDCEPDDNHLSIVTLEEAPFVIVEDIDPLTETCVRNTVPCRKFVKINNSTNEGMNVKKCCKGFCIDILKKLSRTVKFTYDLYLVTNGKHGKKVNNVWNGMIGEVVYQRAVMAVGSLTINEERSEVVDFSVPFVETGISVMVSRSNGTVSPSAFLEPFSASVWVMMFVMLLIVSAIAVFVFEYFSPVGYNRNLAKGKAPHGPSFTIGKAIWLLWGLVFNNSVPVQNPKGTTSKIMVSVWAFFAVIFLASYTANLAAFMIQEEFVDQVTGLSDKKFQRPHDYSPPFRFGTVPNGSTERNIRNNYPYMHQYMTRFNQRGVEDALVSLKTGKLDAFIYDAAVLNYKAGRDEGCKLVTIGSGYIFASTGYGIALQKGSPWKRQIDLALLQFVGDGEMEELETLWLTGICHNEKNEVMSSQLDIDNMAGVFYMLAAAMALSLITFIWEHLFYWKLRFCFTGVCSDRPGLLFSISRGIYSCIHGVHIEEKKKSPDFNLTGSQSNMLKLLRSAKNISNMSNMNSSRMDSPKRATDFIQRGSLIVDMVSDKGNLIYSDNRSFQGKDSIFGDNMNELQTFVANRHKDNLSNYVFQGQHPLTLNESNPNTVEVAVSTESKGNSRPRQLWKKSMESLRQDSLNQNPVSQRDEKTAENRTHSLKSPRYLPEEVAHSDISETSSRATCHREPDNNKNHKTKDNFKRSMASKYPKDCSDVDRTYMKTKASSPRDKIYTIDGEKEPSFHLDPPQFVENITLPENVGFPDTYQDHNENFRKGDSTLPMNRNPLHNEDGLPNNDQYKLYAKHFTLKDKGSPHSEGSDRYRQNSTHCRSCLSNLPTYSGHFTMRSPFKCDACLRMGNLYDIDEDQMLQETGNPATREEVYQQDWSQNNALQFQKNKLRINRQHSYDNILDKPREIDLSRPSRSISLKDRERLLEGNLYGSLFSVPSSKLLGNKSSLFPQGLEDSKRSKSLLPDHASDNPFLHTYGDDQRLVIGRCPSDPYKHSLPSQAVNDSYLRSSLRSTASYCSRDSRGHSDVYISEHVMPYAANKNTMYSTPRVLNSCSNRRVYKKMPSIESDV

SMILES: COc1ccc(OC[C@@H]2c3cccn3CC(=O)N2Cc2cccc(F)c2)cc1
- solubility kinetic at 0.5 h [1]: 74 µM (≈ 28.2 µg/mL)
- %max [2]: 100%
- %max [3]: 88%
- %max [4]: 45%
- activity at 30 µM [5]: 85%
- %max [6]: 57%
- %max [7]: 72%
- Activity [8]: Not Active
- Activity [9]: Not Active

SMILES: COc1ccc(OCC2c3ccc(OC)cc3CC(=O)N2CC(F)(F)F)cc1 (stereo not given)
- log(activity) [10]: > -4.5
- %max [2]: 330%
- %max [3]: 160%
- Activity [8]: Not Active
- Activity [9]: Not Active

SMILES: COc1ccc(OC[C@H]2c3cccn3CCN2C(=O)c2cccc(C(F)(F)F)c2)cc1
- solubility kinetic at 0.5 h [1]: 58 µM (≈ 25 µg/mL)
- %max [2]: 460%
- %max [3]: 540%
- Activity [8]: Not Active
- Activity [9]: Not Active
- EC50 [11]: 1260 nM
- EC50 [12]: 1.26 µM

SMILES: COc1ccc(OCC2c3cc(OC)c(OC)cc3CCN2C(=O)c2cccc(Cl)c2)cc1 (stereo not given)
- %max [2]: 230%
- %max [3]: 220%
- fraction unbound at 1 h, 1 µM [13]: < 0.0001
- Cmax [14]: 2160 nM
- half-life [15]: 81 min
- Kp [16]: 6.7
- fraction unbound at 1 h, 1 µM [17]: < 0.001

SMILES: COc1ccc(OCC2c3cccn3CCN2C(=O)c2cccc(C(F)(F)F)c2)cc1 (stereo not given)
- solubility kinetic at 0.5 h [1]: 58 µM (≈ 25 µg/mL)
- %max [2]: 380%
- %max [3]: 290%
- Activity [8]: Not Active
- Activity [9]: Not Active
- EC50 [11]: 1580 nM
- EC50 [12]: 2 µM

SMILES: COc1ccc(OCC2c3cccn3CC(=O)N2Cc2cccc(F)c2)cc1 (stereo not given)
- solubility kinetic at 0.5 h [1]: 74 µM (≈ 28.2 µg/mL)
- %max [2]: 350%
- %max [3]: 350%
- Cmax [18]: 1830 nM
- t1/2 [19]: 1.07 h
- concentration at 0.25 h [20]: 2500 nM
- concentration at 0.25 h [21]: 1830 nM
- fraction unbound at 1 h, 1 µM [17]: 0.013
- Activity [8]: Not Active
- Activity [9]: Not Active
- EC50 [11]: 3160 nM
- EC50 [12]: 3.16 µM

SMILES: COc1ccc(OCC2c3cccn3CCN2C(=O)c2cccc(Cl)c2)cc1 (stereo not given)
- solubility kinetic at 0.5 h [1]: 36 µM (≈ 14.3 µg/mL)
- %max [2]: 370%
- %max [3]: 370%
- Activity [8]: Not Active
- Activity [9]: Not Active
- EC50 [11]: 2510 nM
- EC50 [12]: 3.16 µM

SMILES: COc1ccc(OC[C@H]2c3cccn3CC(=O)N2Cc2cccc(F)c2)cc1
- solubility kinetic at 0.5 h [1]: 74 µM (≈ 28.2 µg/mL)
- %max [2]: 410%
- %max [3]: 390%
- %max [22]: 53%
- activity at 30 µM [23]: 77%
- %max [24]: 48%
- %max [25]: 55%
- Activity [26]: 2.5%
- Activity [27]: 0.4%
- EC50 [11]: 3160 nM
- EC50 [12]: 3.16 µM
